Data from ChEMBL document CHEMBL1765082, “Aminothiazolomorphinans with mixed κ and μ opioid activity” (J Med Chem, 2011).
Active and inactive are the calls of the source. No cut-off for these calls is given here.

Columns and labels:
Homo sapiens [1] = organism: Homo sapiens; assay: Selectivity ratio of Ki for human delta opioid receptor to Ki for human kappa opioid receptor
Homo sapiens [2] = organism: Homo sapiens; assay: Selectivity ratio of Ki for human mu opioid receptor to Ki for human kappa opioid receptor
Mu-type opioid receptor [3] = biological target: T1, Mu-type opioid receptor (Homo sapiens, UniProt P35372); assay: Displacement of [3H]DAMGO from human mu opioid receptor expressed in CHO cells after 60 mins by scintillation counting; assay type: cell-based
T1 sequence (P35372 whole entry): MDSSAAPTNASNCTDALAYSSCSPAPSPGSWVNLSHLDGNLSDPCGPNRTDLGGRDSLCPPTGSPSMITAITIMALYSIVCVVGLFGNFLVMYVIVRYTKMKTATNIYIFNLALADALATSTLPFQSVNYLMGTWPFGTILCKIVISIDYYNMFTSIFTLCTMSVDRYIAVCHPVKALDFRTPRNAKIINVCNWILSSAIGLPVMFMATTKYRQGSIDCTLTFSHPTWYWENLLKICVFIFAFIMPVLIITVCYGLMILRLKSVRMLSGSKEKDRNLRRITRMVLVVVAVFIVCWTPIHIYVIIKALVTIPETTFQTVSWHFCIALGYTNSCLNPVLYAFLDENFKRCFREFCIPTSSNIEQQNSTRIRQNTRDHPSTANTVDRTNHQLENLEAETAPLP

[4] = biological target: T2, Kappa-type opioid receptor (Homo sapiens, UniProt P41145); assay: Displacement of [3H]U69593 from human kappa opioid receptor expressed in CHO cells after 60 mins by scintillation counting; assay type: cell-based
T2 sequence (P41145 whole entry): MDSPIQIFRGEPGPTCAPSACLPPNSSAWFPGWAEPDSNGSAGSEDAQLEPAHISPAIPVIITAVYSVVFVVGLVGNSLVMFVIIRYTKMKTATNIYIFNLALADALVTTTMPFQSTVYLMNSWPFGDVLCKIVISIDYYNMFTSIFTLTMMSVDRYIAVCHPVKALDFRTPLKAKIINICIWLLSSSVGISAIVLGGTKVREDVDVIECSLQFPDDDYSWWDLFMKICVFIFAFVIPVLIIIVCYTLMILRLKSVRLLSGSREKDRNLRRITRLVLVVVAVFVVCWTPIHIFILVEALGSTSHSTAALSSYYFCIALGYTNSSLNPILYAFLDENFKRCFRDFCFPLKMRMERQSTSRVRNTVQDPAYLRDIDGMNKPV

[5] = biological target: Delta-type opioid receptor (Homo sapiens, UniProt P41143); assay: Displacement of [3H]Naltrindole from human delta opioid receptor expressed in CHO cells after 3 hrs by scintillation counting; assay type: cell-based
Delta-type opioid receptor, sequence (P41143 whole entry): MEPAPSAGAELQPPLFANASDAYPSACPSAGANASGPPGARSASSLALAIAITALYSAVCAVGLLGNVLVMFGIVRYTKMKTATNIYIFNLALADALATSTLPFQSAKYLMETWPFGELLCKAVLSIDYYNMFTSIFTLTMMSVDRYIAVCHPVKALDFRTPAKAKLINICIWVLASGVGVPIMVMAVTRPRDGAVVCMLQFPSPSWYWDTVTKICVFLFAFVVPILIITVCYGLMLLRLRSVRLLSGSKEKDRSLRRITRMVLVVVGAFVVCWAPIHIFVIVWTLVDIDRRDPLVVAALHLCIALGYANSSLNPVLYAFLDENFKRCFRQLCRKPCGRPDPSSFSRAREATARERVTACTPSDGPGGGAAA
Method in brief: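 Membranes from CHO cells expressing human κ, μ or δ opioid receptor were incubated with 12 compound concentrations and a receptor-selective radioligand at 25 °C in 50 mM Tris-HCl, pH 7.5. […] Nonspecific binding was defined with 10 μM naloxone. Ki reported as mean ± SEM, three experiments in triplicate.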

Mu-type opioid receptor [6] = biological target: T1, Mu-type opioid receptor; settings: cho
[7] = biological target: T2, Kappa-type opioid receptor; assay: Antagonist activity at human kappa opioid receptor expressed in CHO cells assessed as […] in U50488-induced [35S]GTPgammaS binding by scintillation counting; assay type: functional, cell-based
[8] = biological target: T2, Kappa-type opioid receptor; assay: Agonist activity at human kappa opioid receptor expressed in CHO cells assessed as [35S]GTPgammaS binding by scintillation counting relative to control; assay type: functional, cell-based
Method in brief: (§1)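 Membranes from CHO cells stably expressing human κ (15 μg protein/tube) or μ (7.5 μg protein/tube) opioid receptor, grown in DMEM with 10% FBS at 37 °C, 5% CO2. Twelve agonist concentrations were incubated 60 min at 30 °C in 50 mM Tris-HCl, 3 mM MgCl2, 100 mM NaCl, 0.2 mM EGTA, pH 7.4, with 3 μM GDP and [35S]GTPγS. Filtration, then scintillation counting. Stimulation expressed as percent over basal; ≥3 experiments in triplicate.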

[9] = biological target: T2, Kappa-type opioid receptor; assay: Agonist activity at human kappa opioid receptor expressed in CHO cells assessed as [35S]GTPgammaS binding by scintillation counting; assay type: functional, cell-based
Mu-type opioid receptor [10] = biological target: T1, Mu-type opioid receptor; assay: Agonist activity at human mu opioid receptor expressed in CHO cells assessed as [35S]GTPgammaS binding by scintillation counting; assay type: functional, cell-based
Mu-type opioid receptor [11] = biological target: T1, Mu-type opioid receptor; assay: Agonist activity at human mu opioid receptor expressed in CHO cells assessed as [35S]GTPgammaS binding by scintillation counting relative to control; assay type: functional, cell-based; method in brief: as §1
Mu-type opioid receptor [12] = biological target: T1, Mu-type opioid receptor
Mu-type opioid receptor [13] = biological target: T1, Mu-type opioid receptor; assay: Antagonist activity at human mu opioid receptor expressed in CHO cells assessed as inhibition of DAMGO-induced [35S]GTPgammaS binding at 10 uM by scintillation counting; assay type: functional, cell-based

SMILES	Ratio Ki (Homo sapiens [1])	Ratio Ki (Homo sapiens [2])	Ki (Mu-type opioid receptor [3])	Ki [4]	Ki [5]	IC50 (Mu-type opioid receptor [6])	Activity [7]	Emax [8]	EC50 [9]	EC50 (Mu-type opioid receptor [10])	Emax (Mu-type opioid receptor [11])	IC50 (Mu-type opioid receptor [12])	inhibition (Mu-type opioid receptor [13])
CC(=O)Nc1nc2cc3c(cc2s1)C[C@@H]1[C@@H]2CCCC[C@]32CCN1CC1CC1	58	4	57 nM	13 nM	750 nM								
CNc1nc2cc3c(cc2s1)C[C@@H]1[C@@H]2CCCC[C@]32CCN1CCCF			7.4 nM	0.71 nM	50 nM	Not Active	inactive	170%					
c1ccc(Nc2nc3cc4c(cc3s2)C[C@@H]2[C@@H]3CCCC[C@]43CCN2CC2CC2)cc1	7	9	180 nM	21 nM	140 nM								
c1ccc(CNc2nc3cc4c(cc3s2)C[C@@H]2[C@@H]3CCCC[C@]43CCN2CC2CC2)cc1	20	5	10 nM	2.1 nM	41 nM								
CCCNc1nc2cc3c(cc2s1)C[C@@H]1[C@@H]2CCCC[C@]32CCN1CCCF	21	4	24 nM	5.8 nM	120 nM								
Oc1cccc(CNc2nc3cc4c(cc3s2)C[C@@H]2[C@@H]3CCCC[C@]43CCN2CC2CC2)c1	8	3	9.9 nM	3.5 nM	29 nM								
Nc1nc2cc3c(cc2s1)C[C@@H]1[C@@H]2CCCC[C@]32CCN1CC1CC1	590	30				Not Active	inactive						
Oc1ccc2c(c1)[C@@]13CCCC[C@H]1[C@@H](C2)N(CC1CC1)CC3							inactive						
CCCNc1nc2cc3c(cc2s1)C[C@@H]1[C@@H]2CCCC[C@]32CCN1CC1CC1	49	11	17 nM	1.6 nM	79 nM								
CCNc1nc2cc3c(cc2s1)C[C@@H]1[C@@H]2CCCC[C@]32CCN1CC1CCC1	25	0.3	1.1 nM	3.7 nM	91 nM								
CCNc1nc2cc3c(cc2s1)C[C@@H]1[C@@H]2CCCC[C@]32CCN1CCCF			4 nM	0.94 nM	76 nM	Not Active	inactive	150%	89 nM	240 nM			
Nc1nc2cc3c(cc2s1)C[C@@H]1[C@@H]2CCCC[C@]32CCN1C[C@@H]1CCCO1	67	3	2.4 nM	0.83 nM	56 nM	Not Active	inactive	190%	14 nM	71 nM	120%		
CN(C)c1nc2cc3c(cc2s1)C[C@@H]1[C@@H]2CCCC[C@]32CCN1CCCF	38	7	76 nM	11 nM	420 nM								
Nc1nc2cc3c(cc2s1)C[C@@H]1[C@@H]2CCCC[C@]32CCN1CC1CCC1	290	9					inactive			> 1000 nM		85 nM	
CNc1nc2cc3c(cc2s1)C[C@@H]1[C@@H]2CCCC[C@]32CCN1CC1CC1			3 nM	0.066 nM	25 nM	Not Active	inactive	82%	14 nM	47 nM			
CC(=O)N(C)c1nc2cc3c(cc2s1)C[C@@H]1[C@@H]2CCCC[C@]32CCN1CC1CC1	160	16	110 nM	6.9 nM	1100 nM								
CN1CC[C@]23CCCC[C@H]2[C@H]1Cc1cc2sc(N)nc2cc13	30	0.17											
CNc1nc2cc3c(cc2s1)C[C@@H]1[C@@H]2CCCC[C@]32CCN1CC1CCC1	20	1	1.8 nM	2.4 nM	47 nM								
CCNC(=S)Nc1nc2cc3c(cc2s1)C[C@@H]1[C@@H]2CCCC[C@]32CCN1CC1CC1	8	7	130 nM	18 nM	150 nM								
COc1cccc(CNc2nc3cc4c(cc3s2)C[C@@H]2[C@@H]3CCCC[C@]43CCN2CC2CC2)c1	7	2	9.1 nM	4.8 nM	34 nM								
Nc1nc2cc3c(cc2s1)C[C@@H]1[C@@H]2CCCC[C@]32CCN1CCCF	180	9	2.7 nM	0.3 nM	54 nM		inactive	100%	32 nM	130 nM	65%		40%
CN(C)c1nc2cc3c(cc2s1)C[C@@H]1[C@@H]2CCCC[C@]32CCN1CC1CC1	140	22	10 nM	0.45 nM	65 nM		inactive	110%	46 nM	140 nM	57%		40%
Nc1nc2cc3c(cc2o1)[C@@]12CCCC[C@H]1[C@@H](C3)N(CC1CC1)CC2	> 192	3											
CCNc1nc2cc3c(cc2s1)C[C@@H]1[C@@H]2CCCC[C@]32CCN1CC1CC1			4.7 nM	0.151 nM	43 nM	Not Active	inactive	190%					
CC(=O)Nc1nc2cc3c(cc2s1)C[C@@H]1[C@@H]2CCCC[C@]32CCN1CCCF	180	13	15 nM	1.2 nM	220 nM								
c1ccc(Nc2nc3cc4c(cc3s2)C[C@@H]2[C@@H]3CCCC[C@]43CCN2CC2CC2)nc1		6	610 nM	95 nM	> 10000 nM								
FC(F)(F)CNc1nc2cc3c(cc2s1)C[C@@H]1[C@@H]2CCCC[C@]32CCN1CC1CC1	210	25	21 nM	0.84 nM	180 nM		inactive	120%	120 nM				
CCN(C(C)=O)c1nc2cc3c(cc2s1)C[C@@H]1[C@@H]2CCCC[C@]32CCN1CC1CC1	57	4	86 nM	13 nM	740 nM								
